Experiments:
[1] = folding enthalpy; higher = less favourable; fluorescence melt of hairpins on a sequencing array, two-state fit; conditions: sodium 0.088 M
Procedure, shortened: (§1)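 Melting temperature and folding enthalpy were derived from bootstrapped two-state fits. The fitted temperatures were raised by 9.35 °C to agree with UV melts, and four replicates were combined by inverse variance. The underlying data were Cy3 fluorescence images of library hairpins, with annealed Cy3 and quencher oligos, on a sequenced MiSeq flow cell in 50 mM Na-HEPES pH 8.0, 25 mM NaCl, taken in 2.5 °C steps up to 60 °C, normalised to pre-quench Cy3 and to control constructs.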

[2] = melting temperature; fluorescence melt of hairpins on a sequencing array, two-state fit, raised by 9.35 °C to match UV melts; conditions: sodium 0.088 M
Procedure, shortened: as §1

| Sequence | folding enthalpy [1] | Tm [2] |
| --- | --- | --- |
| GACAGCGAAAGCTAAGTC ((((((....)))..))) | -17.5 kcal/mol | 38.2 °C |
| GACAGCGAAAGCTATGTC ((((((....)))..))) | -19.1 kcal/mol | 43.5 °C |
| GACAGCGGAAACGCTACC (..((((....))))..) | -11.1 kcal/mol | 24.2 °C |
| GACAGGCCGAAAGGCGTC (((..(((....)))))) | -14.9 kcal/mol | 47.7 °C |
| GACAGGGGAAACCCCGTC (((.(((....))).))) | -24.6 kcal/mol | 50.3 °C |
| GACAGGGGAAACCTTGTC ((((.((....)).)))) | -32.4 kcal/mol | 45.2 °C |
| GACAGTGGAAACACTGTC (((((((....))))))) | -39.5 kcal/mol | 60.8 °C |
| GACAGTGGAAACGCTGTC (((((.(....).))))) | -40.9 kcal/mol | 52.1 °C |
| GACATACGAAAGTAGTC (((.(((....)))))) | -22.2 kcal/mol | 41.5 °C |
| GACATAGGAAACTATGCC (.(((((....))))).) | -18.6 kcal/mol | 34.3 °C |
| GACATCGCGAAAGCGGTC (((..(((....)))))) | -11.6 kcal/mol | 34.8 °C |
| GACATCGGAAACGACGTC (((.(((....))).))) | -28 kcal/mol | 43.3 °C |
| GACATGCGAAAGCAGGTC (((.(((....))).))) | -29.8 kcal/mol | 65.7 °C |
| GACATGGGAAACTATGTC (((((.(....).))))) | -27.6 kcal/mol | 44.4 °C |
| GACATTACGAAAGTAGTC (((..(((....)))))) | -14.8 kcal/mol | 27.4 °C |
| GACATTGGAAACAGTGTC ((((.((....)).)))) | -33.1 kcal/mol | 42.6 °C |
| GACCAAGGAAACTTGATC ((.((((....)))).)) | -16.8 kcal/mol | 28.8 °C |
| GACCACCCGAAAGGGGTC (((..(((....)))))) | -13.1 kcal/mol | 46.5 °C |
| GACCACGAAAGTGCAGTC ((((((....)))..))) | -17.5 kcal/mol | 36.6 °C |
| GACCACGGAAACGCGGTC ((((.((....)).)))) | -49 kcal/mol | 53.2 °C |
| GACCACGGAAACGTGGCC (.(((((....))))).) | -13.3 kcal/mol | 49.9 °C |
| GACCAGAAATGGTC (((((....))))) | -33.2 kcal/mol | 51.2 °C |
| GACCAGCGAAAGCTAGTC (((.(((....))).))) | -23.1 kcal/mol | 44.8 °C |

| Sequence | folding enthalpy [1] | Tm [2] |
| --- | --- | --- |
| GACCAGGGAAACCTGACC (..((((....))))..) | -10 kcal/mol | 30.1 °C |
| GACCCAGAAATGGGTC ((((((....)))))) | -35.3 kcal/mol | 64 °C |
| GACCCAGGAAACTGAGTC (((.(((....))).))) | -30 kcal/mol | 37.9 °C |
| GACCCAGGAAACTGGATC ((.((((....)))).)) | -17.9 kcal/mol | 38.8 °C |
| GACCCCACGAAAGTGGTC (((..(((....)))))) | -8.51 kcal/mol | 28.9 °C |
| GACCCCCCGAAAGGGGTC (((..(((....)))))) | -15.2 kcal/mol | 57.2 °C |
| GACCCCCGAAAGGGCGTC (((.(((....))).))) | -25.1 kcal/mol | 55.4 °C |
| GACCCCGAAAGGGATGTC ((((((....)))..))) | -15.6 kcal/mol | 41.2 °C |
| GACCCCGAAAGGGCAGTC ((((((....)))..))) | -14 kcal/mol | 35.4 °C |
| GACCCCGAAAGGGCCGTC ((((((....)))..))) | -14 kcal/mol | 35.7 °C |
| GACCCCGAAAGGGCTGTC ((((((....)))..))) | -14.6 kcal/mol | 40.9 °C |
| GACCCCGAAAGGGTGGTC ((((((....)))..))) | -16.5 kcal/mol | 49.4 °C |
| GACCCCGAAAGGGTTGTC ((((((....)))..))) | -14.4 kcal/mol | 43.4 °C |
| GACCCGGGAAACCGAGTC (((.(((....))).))) | -32.8 kcal/mol | 45.3 °C |
| GACCCGGGAAACCGGGCC (.(((((....))))).) | -12.6 kcal/mol | 53.3 °C |
| GACCGACGAAAGTCAGTC (((.(((....))).))) | -23.5 kcal/mol | 47.9 °C |
| GACCGACGAAAGTCTGTC (((.(((....))).))) | -31.1 kcal/mol | 48.7 °C |
| GACCGAGGAAACCCGGTC (((((.(....).))))) | -36.4 kcal/mol | 53.2 °C |
| GACCGCACGAAAGTGGTC (((..(((....)))))) | -21.1 kcal/mol | 47 °C |
| GACCGCCCGAAAGGGGTC (((..(((....)))))) | -15.4 kcal/mol | 42.3 °C |
| GACCGCCGAAAGGCCGTC (((.(((....))).))) | -18.8 kcal/mol | 50.7 °C |
| GACCGCGAAAGCGACGTC ((((((....)))..))) | -13.2 kcal/mol | 45.8 °C |
| GACCGCGAAAGCGGAGTC ((((((....)))..))) | -7.63 kcal/mol | 40.6 °C |

| Sequence | folding enthalpy [1] | Tm [2] |
| --- | --- | --- |
| GACCGCGAAAGCGGGTC ((((((....))).))) | -11.9 kcal/mol | 68.8 °C |
| GACCGCGAAAGCGGTGTC ((((((....)))..))) | -8.7 kcal/mol | 63.8 °C |
| GACCGCGAAAGCGTTGTC ((((((....)))..))) | -13.2 kcal/mol | 40.1 °C |
| GACCGCGGAAACGCAGTC (((.(((....))).))) | -24.6 kcal/mol | 48.9 °C |
| GACCGGAAACGGTC (((((....))))) | -28.3 kcal/mol | 67.5 °C |
| GACCGGCCGAAAGGCGTC (((..(((....)))))) | -12.5 kcal/mol | 38.4 °C |
| GACCGTGGAAACACAGTC (((.(((....))).))) | -23.8 kcal/mol | 40.5 °C |
| GACCGTGGAAACATGGTC ((((.((....)).)))) | -43.2 kcal/mol | 54.2 °C |
| GACCGTGGAAACGTGGTC ((((..(....)..)))) | -23.6 kcal/mol | 45.5 °C |
| GACCTCCGAAAGGAGTC (((.(((....)))))) | -15.3 kcal/mol | 49.2 °C |
| GACCTCCGAAAGGATGTC (((.(((....))).))) | -32.4 kcal/mol | 47.3 °C |
| GACCTGCCGAAAGGCGTC (((..(((....)))))) | -9.15 kcal/mol | 29.3 °C |
| GACCTGCGAAAGCAAGTC (((.(((....))).))) | -25.3 kcal/mol | 47.1 °C |
| GACCTGGCGAAAGCCGTC (((..(((....)))))) | -5.62 kcal/mol | 34.9 °C |
| GACCTTGGAAACAAAGTC (((.(((....))).))) | -20.3 kcal/mol | 26 °C |
| GACCTTGGAAACAAGACC (..((((....))))..) | -10.9 kcal/mol | 20 °C |
| GACCTTGGAAACAAGATC ((.((((....)))).)) | -21 kcal/mol | 30.6 °C |
| GACGAAACGAAAGTTGTC (((..(((....)))))) | -19.6 kcal/mol | 35 °C |
| GACGAACGAAAGTTGGTC (((.(((....))).))) | -36.7 kcal/mol | 48.8 °C |
| GACGAAGGAAACTCCGTC ((((.((....)).)))) | -26.2 kcal/mol | 37.7 °C |
| GACGACCGAAAGGTGGTC (((.(((....))).))) | -34.8 kcal/mol | 56 °C |
| GACGACCGAAAGGTTGTC (((.(((....))).))) | -42.3 kcal/mol | 63.4 °C |
| GACGACGAAAGTCCGTC ((((((....))).))) | -29.9 kcal/mol | 53.4 °C |

| Sequence | folding enthalpy [1] | Tm [2] |
| --- | --- | --- |
| GACGACGAAAGTCCTGTC ((((((....)))..))) | -16.4 kcal/mol | 31.4 °C |
| GACGACGAAAGTCGAGTC ((((((....)))..))) | -10.5 kcal/mol | 39.7 °C |
| GACGACGAAAGTCGGTC ((((((....))).))) | -12.2 kcal/mol | 60.3 °C |
| GACGACGAAAGTCTGTC ((((((....))).))) | -24.4 kcal/mol | 51.4 °C |
| GACGACGGAAACGCCGTC ((((.((....)).)))) | -31.4 kcal/mol | 56.4 °C |
| GACGACGGAAACGTCATC ((.((((....)))).)) | -15.7 kcal/mol | 38.8 °C |
| GACGAGACGAAAGTCGTC (((..(((....)))))) | -13.8 kcal/mol | 49 °C |
| GACGAGCCGAAAGGCGTC (((..(((....)))))) | -8.53 kcal/mol | 42.3 °C |
| GACGAGCGAAAGCTGGTC (((.(((....))).))) | -31.2 kcal/mol | 54.8 °C |
| GACGAGCGAAAGCTTGTC (((.(((....))).))) | -36.8 kcal/mol | 61.2 °C |
| GACGAGGAAACTCGTC ((((((....)))))) | -41.1 kcal/mol | 61.2 °C |
| GACGATGGAAACACCGTC ((((.((....)).)))) | -29.6 kcal/mol | 45.4 °C |
| GACGATGGAAACATCGCC (.(((((....))))).) | -17.9 kcal/mol | 47.3 °C |
| GACGCACGAAAGTGAGTC (((.(((....))).))) | -40 kcal/mol | 60 °C |
| GACGCACGAAAGTGGGTC (((.(((....))).))) | -35.3 kcal/mol | 63.9 °C |
| GACGCACGAAAGTGGTC (((.(((....)))))) | -16.9 kcal/mol | 51.7 °C |
| GACGCCCGAAAGGGGTC (((.(((....)))))) | -17.1 kcal/mol | 55.6 °C |
| GACGCCCGAAAGGGTGTC (((.(((....))).))) | -35.5 kcal/mol | 69.3 °C |
| GACGCCGAAAGGCAGGTC ((((((....)))..))) | -16.2 kcal/mol | 52.1 °C |
| GACGCCGAAAGGCAGTC ((((((....))).))) | -18.2 kcal/mol | 63.7 °C |
| GACGCCGAAAGGCGGTC ((((((....))).))) | -9.77 kcal/mol | 64.9 °C |
| GACGCCGAAAGGCTTGTC ((((((....)))..))) | -13.5 kcal/mol | 41.1 °C |

From the array DNA melting data of Ke et al. (doi:10.1101/2024.01.08.574731)
